Source: PubChem
ARFGAP1 inh: rat ARFGAP1 inhibition. Q62848. Arfgap1-stimulated ARF1 GTP hydrolysis, GDP FP detection. inhibition, % at 16.5 µM. actives 0.26% (n = 360,000);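 active = inhibition above a per-plate limit, mean inhibition of low control wells plus 3 SD, cut at about 25% in these data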;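 also: 0% = DMSO wells with enzyme and 100% = wells lacking Arfgap1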
Target sequence (Q62848 1-136 limits assumed): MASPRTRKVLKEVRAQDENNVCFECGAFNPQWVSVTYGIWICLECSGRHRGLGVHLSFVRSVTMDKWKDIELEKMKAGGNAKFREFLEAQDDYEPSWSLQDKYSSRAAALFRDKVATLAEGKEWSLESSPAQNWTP
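Replicates: Single well per compound | Assay system: Truncated rat Arfgap1 GAP domain | Control set: No-Arfgap1 wells (100%) versus DMSO full-reaction wells (0%) | Times: Enzyme reaction 120 min at 25 °C after 20 min preincubation | Reagent: Human ARF1(Δ1-17)-GTP substrate | Measured by: Tracer-displacement fluorescence polarization with EDTA stop, 620/688 nm | Measure: Percent inhibition of Arfgap1-stimulated GTP hydrolysis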
NadD inh: inhibitors of Staphylococcus aureus NadD; purified NadD enzyme, colorimetric absorbance read-out; inhibition, % at 20 µM; actives 0.78% (n = 360,000); AID 602399; in the data active = inhibition above about 26%
ASAP1 inh: blocks human ASAP1-stimulated Arf1 GTP hydrolysis; Q9ULH1; GDP FP detection; inhibition, % at 16.5 µM; actives 0.19% (n = 360,000); in the data active = inhibition above about 25%;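 also: 0% = vehicle with enzyme and substrate and 100% = no enzyme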
Target sequence (Q9ULH1 325-724 limits assumed): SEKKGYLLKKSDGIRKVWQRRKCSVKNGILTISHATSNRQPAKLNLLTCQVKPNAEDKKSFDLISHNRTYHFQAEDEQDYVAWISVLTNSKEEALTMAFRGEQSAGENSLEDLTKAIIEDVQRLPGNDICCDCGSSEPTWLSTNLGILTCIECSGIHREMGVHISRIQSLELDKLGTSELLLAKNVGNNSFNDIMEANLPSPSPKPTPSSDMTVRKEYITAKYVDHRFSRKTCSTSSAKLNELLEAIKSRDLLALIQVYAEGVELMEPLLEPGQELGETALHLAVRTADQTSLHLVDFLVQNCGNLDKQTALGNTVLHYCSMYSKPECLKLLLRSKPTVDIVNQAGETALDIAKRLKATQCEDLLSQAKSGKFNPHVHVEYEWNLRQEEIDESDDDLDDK
rCAG RNA binder: molecules binding r(CAG) RNA repeats; r(CAG) RNA repeat, TO-PRO-1 dye displacement fluorescence; inhibition, % at 3 µM; actives 1.3% (n = 370,000);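 active = inhibition above the plate cutoff, the mean of all test compounds on that plate plus 3 SD, cut at about 35% in these data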;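 also: 0% = DMSO alone and 100% = 100 µM mitoxantrone as full dye displacement; higher means more dye released from RNA so lower well fluorescence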
rCAG bind conf: r(CAG) RNA repeat binding, confirmation. shares compounds with rCAG RNA binder. TO-PRO-1 dye displacement fluorescence. inhibition, % at 3 µM. actives 70% (n = 4,300). AID 652065;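 active = inhibition above a per-plate cutoff, the mean inhibition of sample wells plus 3 SD, cut at about 35% in these data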;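 also: loss of TO-PRO-1 fluorescence as compound displaces dye from 1x1 AA loop RNA; 0% = DMSO only wells and 100% = 100 µM mitoxantrone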
dCAG dye counter: DNA CAG dye complex inhibition counter-screen; shares compounds with rCAG RNA binder; d(CAG) DNA oligo TO-PRO-1 dye displacement, fluorescence; inhibition, % at 3 µM; AID 652068; actives 94% (n = 4,300);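 active = inhibition above its plate's cutoff, the mean test-well inhibition plus 3 SD, cut at about 4.8% in these data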;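 also: 0% = DNA dye mix with DMSO and 100% = 100 µM mitoxantrone; hits displace the dye from DNA and so lower well fluorescence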
DNA CAG DR: disrupts DNA CAG TO-PRO-1 complex in dose response; actives 20% (n = 250); shares compounds with rCAG RNA binder; IC50, µM; DNA CAG/GTC duplex TO-PRO-1 dye displacement fluorescence; in the data active = IC50 below about 10 µM
The depositor's hits bear a star; · = not tested or not shown. The list is not random: actives were taken first. Their share in the collection is about 2.2%.

SMILES | ARFGAP1 inh | NadD inh | ASAP1 inh | rCAG RNA binder | rCAG bind conf | dCAG dye counter | others
O=C(OC1CC2CCC(C1)[N+]21CCCC1)C(O)(c1ccccc1)c1ccccc1 (stereo not drawn) | · | · | · | 4 | · | ·
COc1cccc2sc(Nc3nnc(-c4ccc(F)cc4)o3)nc12 | -6 | 28 | 13 | 62* | 72* | 28* | DNA CAG DR=>30
CCc1nnc(NS(=O)(=O)c2ccc(N/C=C/C(=O)c3ccc(OC)cc3)cc2)s1 | 9 | 26 | 4 | 59* | 65* | 29*
CCN(CC)C(=O)CSc1nc2ccccc2c(=O)n1-c1cccc(OC)c1 | -8 | -1 | 9 | 0 | · | ·
COc1ccc(NC(=O)N2CCC(N(C)CCC(C)C)CC2)cc1OC | · | · | · | 1 | · | ·
COC(=O)[C@]12CCCCC=C1N(Cc1cccc3ccccc13)C(=O)[C@H](CC(=O)N1CCCCC1)C2 | -4 | 9 | 10 | 3 | · | ·
O=C(O)COc1ccc(/C=C/C(=O)c2ccc(C3CCCCC3)cc2)cc1 | -14 | 10 | 4 | 48* | 68* | 29*
CN(c1cccnc1)c1ccc(NC(=O)Cc2c[nH]c3ccccc23)cc1Br | 14 | · | 15 | 12 | · | ·
Cc1cc(C)cc(NC(=O)CSc2ncc(S(=O)(=O)c3ccccc3)c(=O)[nH]2)c1 | -5 | · | -8 | 61* | 47* | 15*
CNc1nc(-c2ccc([N+](=O)[O-])cc2)cs1 | 0 | -4 | -7 | 3 | · | ·
COCCn1c(=NC(=O)c2ccc(S(=O)(=O)N3CCCc4ccccc43)cc2)sc2cc(S(C)(=O)=O)ccc21 | 0 | 14 | 0 | 4 | · | ·
CCOc1ccc(/C=C2\SC(=S)N(NS(=O)(=O)c3ccc(C)cc3)C2=O)cc1OC | 3 | 11 | -5 | 83* | 76* | 41*
CCOc1ccc2nc(N3C(=O)C(O)=C(C(=O)c4ccco4)C3c3ccco3)sc2c1 (stereo not drawn) | 0 | 13 | -6 | 22 | · | ·
C[C@H](CO)N1C[C@H](C)[C@@H](CN(C)S(=O)(=O)c2ccccc2F)Oc2ncc(C#Cc3cccnc3)cc2C1=O | 0 | 12 | -13 | 4 | · | ·
Cc1ccc(S(=O)(=O)N2[C@@H](c3ccc(C#N)cc3)C(C(=O)O)=C[C@H]2CC2CCCC2)cc1 | 3 | 11 | 2 | 69* | 59* | 25*
COc1ccccc1-n1c(SCC(=O)NC(C)(C)C)nc(O)cc1=O | 6 | 3 | -2 | 11 | · | ·
O=C(O)c1ccc(CNS(=O)(=O)c2ccc3ccccc3c2)cc1 | 2 | -4 | 8 | 0 | · | ·
CC(C)Oc1ccc(S(=O)(=O)N2CCCCCC2)c2ccccc12 | · | · | · | 1 | · | ·
Clc1cccc(Cc2c(-c3ccccc3)nc3ccc(Br)cn23)c1 | -8 | 10 | -1 | 46* | 38* | 9.2*
CCc1ccc(/C=C/C(=O)C2C(=O)c3ccccc3C2=O)cc1 | -8 | 27 | -4 | 64* | 79* | 39*
CCOC(=O)C1=C(C)N=c2s/c(=C\c3cccc(OCC(=O)O)c3)c(=O)n2C1c1ccccc1 (stereo not drawn) | -2 | 8 | 2 | 76* | 75* | 36*
COc1cc(/C=C(\CCC(=O)O)c2nc3ccccc3s2)ccc1OCC(=O)Nc1c(Cl)cccc1Cl | 8 | 20 | -21 | 32 | · | ·
CCOC(=O)C1CCCN(C(=O)c2cc(-c3ccco3)nc3ccccc23)C1 (stereo not drawn) | 0 | 23 | 2 | 39* | 32 | 15*
CCN1C(=O)/C(=C\c2ccc(-c3ccc([N+](=O)[O-])cc3OC)o2)SC1=Nc1cccc(C(=O)O)c1 | -11 | 28 | 3 | 63* | 84* | 50*
Cc1ccc(/C(O)=C/C(=O)C(=O)NNC(=O)C(O)(c2ccccc2)c2ccccc2)cc1 | -1 | 15 | 17 | 46* | 29 | 13*
SMILES | ARFGAP1 inh | NadD inh | ASAP1 inh | rCAG RNA binder | rCAG bind conf | dCAG dye counter | others
Cc1cccc(OCCCC(=O)Nc2ccc(S(=O)(=O)Nc3onc(C)c3C)cc2)c1C | 3 | 2 | 14 | 59* | 32 | 8.5*
COc1ccccc1CNC(=O)NCCCN1CCN(c2ccc(F)cc2)CC1 | · | · | · | 2 | · | ·
O=C(C1CC1)C1(C(=O)N2CCOCC2)CC(c2ccccn2)=NO1 (stereo not drawn) | · | · | · | 1 | · | ·
O=[N+]([O-])c1ccccc1C=Nn1c(-c2cc(-c3ccccc3)n[nH]2)n[nH]c1=S | · | · | · | 47* | 53* | 19*
COc1cc(/C=C2\SC(=S)N(C(C(=O)O)c3ccccc3)C2=O)cc(OC)c1OC (stereo not drawn) | -8 | 5 | -2 | 56* | 64* | 24*
Cn1c(O)c(/C=N/NC(=O)c2cc3ccccc3cc2O)c2ccccc21 | 14 | 31* | 14 | 95* | 90* | 75*
O=C(/C=C/c1ccco1)Nc1ccc2nn(-c3ccccc3)nc2c1 | -1 | 5 | -6 | 40* | 19 | 13*
CCOc1ccc(-n2c(SCC(=O)Nc3ccc(S(=O)(=O)Nc4cc(C)nc(C)n4)cc3)nnc2-c2ccc(C)cc2)cc1 | · | · | · | 52* | 58* | 18*
FC(F)(F)c1ccc(CN2C[C@@H]3C(c4ccccc4)C4(c5cccnc5)CC3(C4)[C@H]2c2ccccc2)cc1 (stereo partly drawn) | 8 | 25 | 8 | 2 | · | ·
Cc1ccc(C(=O)N/C(=C/c2cn(-c3ccccc3)nc2-c2ccccc2)C(=O)O)cc1 | 0 | 7 | -1 | 52* | 45* | 12*
C[C@H](CO)N1C[C@H](C)[C@@H](CN(C)C(=O)Nc2ccc3c(c2)OCCO3)OCc2cn(nn2)CCCC1=O | 0 | · | -8 | 1 | · | ·
Cc1cccc(C)c1OCC(=O)N[C@@H](Cc1ccccc1)[C@@H](O)C[C@H](Cc1ccccc1)NC(=O)[C@H](C(C)C)N1CCCNC1=O | · | · | · | 6 | · | ·
COc1ccc(NC(=O)CSc2nnc(C)c3ccccc23)cc1 | -9 | 2 | 14 | 0 | · | ·
Cc1ccc(-c2n[nH]c(=S)n2/N=C/C=C\c2ccccc2[N+](=O)[O-])cc1 | 2 | 24 | 8 | 35* | 33 | 11*
CC1C(=O)N(Cc2cn(CC3CCCCC3)nn2)CCS(=O)(=O)N1Cc1ccc(-c2cccc(CO)c2)cc1 (stereo not drawn) | -4 | -4 | 8 | 8 | · | ·
CCC(NC(=O)c1ccc2c(ccn2Cc2cccc(-c3ccc(C(=O)O)cc3)c2)c1)c1ccccc1 (stereo not drawn) | · | · | · | 77* | 77* | 35*
O=C(N/N=C\c1ccc(F)cc1)c1ccc(F)cc1 | -1 | -4 | -2 | 4 | · | ·
CCOC(=O)CC[C@@]1(C(=O)OCC)C[C@@H](CC(=O)N2CCCC2)C(=O)N2CCCC=C21 | · | · | · | 1 | · | ·
